Reference: ChEMBL document CHEMBL3407479, “Structure-activity relationship for the oxadiazole class of antibiotics” (J Med Chem, 2015)
In brackets after ≈: the same amount, converted by molar mass.

Assays:
[1] = Plasma protein binding in human by equilibrium dialysis assay
[2] = test system: Staphylococcus aureus; test: Antibacterial activity against mecA-positive, methicillin/oxacillin/tetracycline-resistant and vancomycin/linezolid susceptible Staphylococcus aureus COL after 16 to 20 hrs by broth microdilution method; type: functional
[3] = test system: Enterococcus faecalis; test: Antibacterial activity against vancomycin-resistant Enterococcus faecalis 99 clinical isolate after 16 to 20 hrs by broth microdilution method; type: functional
[4] = test system: Enterococcus faecium; test: Antibacterial activity against vancomycin-resistant Enterococcus faecium 106 clinical isolate after 16 to 20 hrs by broth microdilution method
[5] = test system: Streptococcus pyogenes; test: Antibacterial activity against Streptococcus pyogenes ATCC 49399 after 16 to 20 hrs by broth microdilution method; type: functional
[6] = test system: Staphylococcus aureus; test: Antibacterial activity against vancomycin/methicillin-resistant Staphylococcus aureus VRS1 clinical isolate after 16 to 20 hrs by broth microdilution method; type: functional
[7] = test system: Enterococcus faecalis; test: Antibacterial activity against vancomycin-susceptible Enterococcus faecalis 201 clinical isolate after 16 to 20 hrs by broth microdilution method; type: functional
[8] = test system: Staphylococcus aureus; test: Antibacterial activity against mecA-positive, methicillin/oxacillin/tetracycline-resistant and vancomycin/linezolid susceptible Staphylococcus aureus ATCC 27660 after 16 to 20 hrs by broth microdilution method; type: functional
[9] = test system: Staphylococcus haemolyticus; test: Antibacterial activity against Staphylococcus haemolyticus ATCC 29970 after 16 to 20 hrs by broth microdilution method; type: functional
[10] = test system: Staphylococcus aureus; test: Antibacterial activity against vancomycin/methicillin-resistant Staphylococcus aureus VRS2 clinical isolate after 16 to 20 hrs by broth microdilution method; type: functional
[11] = Plasma protein binding in human at 10 uM after 6 hrs by equilibrium dialysis assay; type: ADME, cell-free
[12] = test system: Streptococcus oralis; test: Antibacterial activity against Streptococcus oralis ATCC 9811 after 16 to 20 hrs by broth microdilution method; type: functional
[13] = test system: Enterococcus faecium; test: Antibacterial activity against vancomycin-susceptible Enterococcus faecium 119-39A clinical isolate after 16 to 20 hrs by broth microdilution method; type: functional
[14] = test system: Bacillus cereus; test: Antibacterial activity against Bacillus cereus ATCC 13061 after 16 to 20 hrs by broth microdilution method; type: functional
[15] = test system: Staphylococcus aureus; test: Antibacterial activity against methicillin-sensitive Staphylococcus aureus ATCC 29213 after 16 to 20 hrs by broth microdilution method; type: functional
[16] = test system: Bacillus licheniformis; test: Antibacterial activity against Bacillus licheniformis ATCC 12759 after 16 to 20 hrs by broth microdilution method; type: functional
[17] = test system: Staphylococcus aureus; test: Antibacterial activity against mecA-positive, ciprofloxacin/gentamicin/oxacillin/penicillin/linezolid-resistant Staphylococcus aureus NRS120 after 16 to 20 hrs by broth microdilution method; type: functional
[18] = test system: Staphylococcus epidermidis; test: Antibacterial activity against Staphylococcus epidermidis ATCC 35547 after 16 to 20 hrs by broth microdilution method; type: functional
[19] = test system: HepG2; test: Cytotoxicity against human HepG2 cells assessed as cell viability after 16 hrs by XTT assay; type: cell-based; settings: HepG2, 16 h
Outline: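 HepG2 cells were run in triplicate in an XTT viability assay. IC50 was derived from the concentration–response data.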

[20] = test system: Enterococcus faecalis; test: Antibacterial activity against Enterococcus faecalis ATCC 29212 after 16 to 20 hrs by broth microdilution method; type: functional
[21] = test system: Staphylococcus aureus; test: Antibacterial activity against mecA-positive, ciprofloxacin/gentamicin/oxacillin/penicillin/linezolid-resistant Staphylococcus aureus NRS119 after 16 to 20 hrs by broth microdilution method; type: functional
[22] = test system: Enterococcus faecium; test: Antibacterial activity against Enterococcus faecium NCTC 7171 after 16 to 20 hrs by broth microdilution method; type: functional
[23] = test system: Staphylococcus aureus; test: Antibacterial activity against methicillin-resistant Staphylococcus aureus ATCC 27660 in po dosed ICR mouse peritonitis infection model assessed as survival rate administered at 1 hr post infection; type: functional; settings: ATCC 27660, po
Outline: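 Female ICR mice, 6–8 weeks, given 0.5 mL ip of S. aureus (final 5×10^7 cfu/mL in 5% mucin). Six mice per dose level; a single oral dose at 1 h post-infection.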

[24] = AUC (0 to 8 hrs) in ICR mouse at 50 mg/kg, iv; type: ADME, organism-based; design: time < 8 hr, dose 50 mg/kg, route intravenous; settings: plasma

| SMILES | MIC [2] [µg/mL] | MIC [3] [µg/mL] | MIC [4] [µg/mL] | MIC [5] [µg/mL] | MIC [6] [µg/mL] | MIC [7] [µg/mL] | MIC [8] [µg/mL] | MIC [9] [µg/mL] | MIC [10] [µg/mL] | PPB [11] [%] | MIC [12] [µg/mL] | MIC [13] [µg/mL] | MIC [14] [µg/mL] | MIC [16] [µg/mL] | MIC [17] [µg/mL] | MIC [18] [µg/mL] | IC50 [19] [µg/mL] | MIC [20] [µg/mL] | MIC [21] [µg/mL] | MIC [22] [µg/mL] | also measured |
| --- | --- | --- | --- | --- | --- | --- | --- | --- | --- | --- | --- | --- | --- | --- | --- | --- | --- | --- | --- | --- | --- |
| Cc1onc(-c2ccccc2)c1C(=O)N[C@@H]1C(=O)N2[C@@H]1SC(C)(C)[C@@H]2C(=O)O [OXACILLIN] | – | – | – | – | – | – | – | – | – | – | – | – | – | – | – | – | – | – | – | – | fraction unbound [1]: < 0.09 |
| CC(C)Nc1c[nH]nc1-c1nc(-c2ccc(Oc3ccc(C(F)(F)F)cc3)cc2)no1 | > 128 | > 128 | > 128 | > 128 | 1 (≈ 2.33 µM) | > 128 | 0.5 (≈ 1.16 µM) | > 128 | 4 (≈ 9.32 µM) | 91.6 | > 128 | > 128 | > 128 | > 128 | > 128 | > 128 | 3.9 (≈ 9.08 µM) | > 128 | 2 (≈ 4.66 µM) | 32 (≈ 74.5 µM) | MIC [15]: 0.5 µg/mL (≈ 1.16 µM) |
| Fc1ccc(Oc2ccc(-c3noc(-c4n[nH]cc4Cl)n3)cc2)cc1 | > 128 | > 128 | > 128 | > 128 | 1 (≈ 2.8 µM) | > 128 | – | > 128 | – | 94.5 | > 128 | > 128 | > 128 | > 128 | 64 (≈ 179 µM) | > 128 | 18.2 (≈ 51 µM) | > 128 | 2 (≈ 5.61 µM) | 32 (≈ 89.7 µM) | MIC [15]: 1 µg/mL (≈ 2.8 µM) |
| CO[C@H]1/C=C/O[C@@]2(C)Oc3c(C)c(O)c4c(O)c(c(/C=N/N5CCN(C)CC5)c(O)c4c3C2=O)NC(=O)/C(C)=C\C=C\[C@H](C)[C@H](O)[C@@H](C)[C@@H](O)[C@@H](C)[C@H](OC(C)=O)[C@@H]1C [RIFAMPIN] | – | – | – | – | – | – | – | – | – | – | – | – | – | – | – | – | – | – | – | – | fraction unbound [1]: < 0.09 |
| CC(=O)NC[C@H]1CN(c2ccc(N3CCOCC3)c(F)c2)C(=O)O1 [LINEZOLID] | – | – | 1 (≈ 2.96 µM) | 1 (≈ 2.96 µM) | – | – | – | 2 (≈ 5.93 µM) | – | – | 1 (≈ 2.96 µM) | 2 (≈ 5.93 µM) | 1 (≈ 2.96 µM) | 1 (≈ 2.96 µM) | 32 (≈ 94.9 µM) | 1 (≈ 2.96 µM) | – | – | 32 (≈ 94.9 µM) | 2 (≈ 5.93 µM) | ED50 [23]: 2.8 mg/kg |
| C#Cc1c[nH]nc1-c1nc(-c2ccc(Oc3ccc(C(F)(F)F)cc3)cc2)no1 | > 128 | > 128 | > 128 | > 128 | 1 (≈ 2.52 µM) | > 128 | 0.5 (≈ 1.26 µM) | > 128 | 0.5 (≈ 1.26 µM) | 96.4 | > 128 | > 128 | > 128 | > 128 | > 128 | > 128 | 9.8 (≈ 24.7 µM) | > 128 | 32 (≈ 80.7 µM) | > 128 | MIC [15]: 0.25 µg/mL (≈ 0.631 µM) |
| CCCCCCCCCC(=O)N[C@@H](Cc1c[nH]c2ccccc12)C(=O)N[C@H](CC(N)=O)C(=O)N[C@@H](CC(=O)O)C(=O)N[C@@H]1C(=O)NCC(=O)N[C@@H](CCCN)C(=O)N[C@@H](CC(=O)O)C(=O)N[C@H](C)C(=O)N[C@@H](CC(=O)O)C(=O)NCC(=O)N[C@H](CO)C(=O)N[C@@H]([C@H](C)CC(=O)O)C(=O)N[C@@H](CC(=O)c2ccccc2N)C(=O)O[C@@H]1C | – | – | – | – | – | – | – | – | – | – | – | – | – | – | – | – | – | – | – | – | fraction unbound [1]: < 0.09 |
| FC(F)(F)c1ccc(Oc2ccc(-c3noc(-c4n[nH]cc4Cl)n3)cc2)cc1 | > 128 | > 128 | > 128 | > 128 | 1 (≈ 2.46 µM) | > 128 | 2 (≈ 4.92 µM) | > 128 | 0.5 (≈ 1.23 µM) | 97.8 | > 128 | > 128 | > 128 | > 128 | 64 (≈ 157 µM) | > 128 | 24.1 (≈ 59.3 µM) | > 128 | – | 16 (≈ 39.3 µM) | – |
| Oc1ccc(-c2nc(-c3ccc(Oc4ccc(C(F)(F)F)cc4)cc3)no2)cc1 | 2 (≈ 5.02 µM) | 2 (≈ 5.02 µM) | 2 (≈ 5.02 µM) | 32 (≈ 80.3 µM) | 2 (≈ 5.02 µM) | 2 (≈ 5.02 µM) | 2 (≈ 5.02 µM) | 2 (≈ 5.02 µM) | 2 (≈ 5.02 µM) | 99.9 | 32 (≈ 80.3 µM) | 1 (≈ 2.51 µM) | 2 (≈ 5.02 µM) | 2 (≈ 5.02 µM) | 2 (≈ 5.02 µM) | 2 (≈ 5.02 µM) | 25.8 (≈ 64.8 µM) | 2 (≈ 5.02 µM) | 2 (≈ 5.02 µM) | 2 (≈ 5.02 µM) | AUC(0-t) at 8 h [24]: 44200 ng·h/mL; MIC [15]: 1 µg/mL (≈ 2.51 µM) |
